In ChEMBL document CHEMBL3588772, “Synthesis, anti-mycobacterial activity and DNA sequence-selectivity of a library of biaryl-motifs containing polyamides” (Bioorg Med Chem, 2015):
Values after ≈ are worked out from the molar mass of the structure shown. Active and inactive are the calls of the source. The calls are words filed in the database; no cut-off is given here.

Assays:
[1] = Selectivity index, ratio of GIC50 for mouse RAW264.7 cells to MIC for Mycobacterium tuberculosis H37Rv; assay type: toxicity; details: read-out: Selectivity Index
Method in brief: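 Cytotoxicity was measured in mouse macrophage RAW264.7 cells by resazurin viability readout. GIC50 was interpolated at 50% viability versus untreated control. SI = GIC50 divided by the M. tuberculosis MIC from the agar spot assay.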

[2] = system: Mycobacterium tuberculosis; test: Antimycobacterial activity against Mycobacterium tuberculosis H37Rv after 7 days; assay type: functional; details: 168 h
Method in brief: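 HT-SPOTi agar growth inhibition in 96-well format. Serially diluted DMSO solutions were mixed into Middlebrook 7H10 agar (kept at 55 °C) with 0.05% glycerol and 10% OADC. Controls were DMSO-only wells and isoniazid. Each well received 2×10³ CFU of culture (pre-grown rolling at 2 rpm or standing, 37 °C). Plates ran 7 days at 37 °C. MIC = lowest concentration with no visible growth.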

[3] = Cytotoxicity against mouse RAW264.7 cells; assay type: cell-based
Method in brief: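 RAW264.7 mouse macrophages assessed by resazurin viability assay. GIC50 interpolated at 50% viability versus control.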

unidentified [4] = test: Binding affinity to 192 base-pair fragment HexB 5-ACATAT-3 (unknown origin) at 1 to 10 uM after 30 mins by DNaSeI footprinting assay
Method in brief: (§1)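 Radiolabelled HexB fragment in 10 mM Tris–HCl pH 7.5 with 0.1 mM EDTA, mixed with ligand in 10 mM Tris–HCl pH 7.5 with 10 mM NaCl. Equilibrated 30 min at room temperature, then DNase I in 20 mM NaCl, 2 mM MgCl₂, 2 mM MnCl₂ for 1 min. Heated 100 °C 3 min, resolved on 8% denaturing polyacrylamide gels, phosphorimaged. GA purine markers and no-ligand control lanes included.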

[5] = Binding affinity to 192 base-pair fragment HexB (unknown origin) at 1 to 10 uM after 30 mins by DNaSeI footprinting assay; method in brief: as §1
[6] = Binding affinity to 192 base-pair fragment HexB (unknown origin) at 5 to 10 uM after 30 mins by DNaSeI footprinting assay; method in brief: as §1
[7] = Binding affinity to 5'-ACVHA-3' (V= A or G or C; H= C or T or A) (unknown origin) at 2 uM after 45 mins by ethidium bromide assay
Method in brief: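 Hairpin oligonucleotides from a 512-member five-bp library at 1 µM base pairs final with 4.4 µM ethidium bromide in 0.1 M Tris–HCl, 0.1 M NaCl, pH 8. Fluorescence read after 15 min at room temperature (ex 545, em 595 nm). Ligand added at 2 µM final (DMSO), read again after 45 min. Triplicates; % fluorescence reduction relative to no-drug and no-DNA controls.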

unidentified [8] = test: Binding affinity to 192 base-pair fragment HexB 5-AATATT-3 (unknown origin) at 1 to 10 uM after 30 mins by DNaSeI footprinting assay; method in brief: as §1
[9] = Binding affinity to 192 base-pair fragment HexB 5-ATTAAT-3 (unknown origin) at 1 to 10 uM after 30 mins by DNaSeI footprinting assay; method in brief: as §1
[10] = Binding affinity to 192 base-pair fragment HexB 5-TTATAA-3 (unknown origin) at 5 to 10 uM after 30 mins by DNaSeI footprinting assay; method in brief: as §1
unidentified [11] = test: Binding affinity to 192 base-pair fragment HexB 5-TAATTA-3 (unknown origin) at 5 to 10 uM after 30 mins by DNaSeI footprinting assay; method in brief: as §1
[12] = Binding affinity to 192 base-pair fragment HexB 5-CAATTG-3 (unknown origin) at 5 to 10 uM after 30 mins by DNaSeI footprinting assay; method in brief: as §1

Row | Structure (SMILES) | selectivity ratio [1] | MIC [2] | GI50 [3] | Activity (unidentified [4]) | Activity [5] | Activity [6] | Activity [7] | Activity (unidentified [8]) | Activity [9] | Activity [10] | Activity (unidentified [11]) | Activity [12]
1 | NNC(=O)c1ccncc1 [ISONIAZID] | 60000 | 0.05 µg/mL (≈ 0.365 µM) | 3000 µg/mL (≈ 21900 µM) | – | – | – | – | – | – | – | – | –
2 | Cc1nc(-c2cnn(C)c2)sc1C(=O)Nc1cc(C(=O)Nc2cc(C(=O)NCCCN(C)C)n(C)c2)n(C)c1 | 8 | 31.2 µg/mL (≈ 56.6 µM) | 250 µg/mL (≈ 453 µM) | Active | Active | Active | Active | Active | Active | – | – | –
3 | CO[C@H]1/C=C/O[C@@]2(C)Oc3c(C)c(O)c4c(O)c(c(/C=N/N5CCN(C)CC5)c(O)c4c3C2=O)NC(=O)/C(C)=C\C=C\[C@H](C)[C@H](O)[C@@H](C)[C@@H](O)[C@@H](C)[C@H](OC(C)=O)[C@@H]1C [RIFAMPIN] | 14000 | 0.05 µg/mL (≈ 0.0608 µM) | 700 µg/mL (≈ 851 µM) | – | – | – | – | – | – | – | – | –
4 | CC(=O)Nc1ccc(-c2csc(C(=O)Nc3cc(C(=O)Nc4cc(C(=O)NCCCN(C)C)n(C)c4)n(C)c3)c2)cc1 | 1 | 62.5 µg/mL (≈ 106 µM) | 62.5 µg/mL (≈ 106 µM) | – | – | – | – | – | – | – | – | –
5 | CC(=O)Nc1ccc(-c2ccc(C(=O)Nc3cc(C(=O)Nc4cc(C(=O)NCCCN(C)C)n(C)c4)n(C)c3)o2)cc1 | 2 | 125 µg/mL (≈ 218 µM) | 250 µg/mL (≈ 436 µM) | – | – | – | – | – | – | – | – | –
6 | CC(=O)Nc1cccc(-c2ccc(C(=O)Nc3cc(C(=O)Nc4cc(C(=O)NCCCN(C)C)n(C)c4)n(C)c3)o2)c1 | 4 | 125 µg/mL (≈ 218 µM) | 500 µg/mL (≈ 872 µM) | – | – | – | – | – | – | – | – | –
7 | CC(=O)Nc1ccc(-c2cc(C(=O)Nc3cc(C(=O)Nc4cc(C(=O)NCCCN(C)C)n(C)c4)n(C)c3)n(C)c2)cc1 | 4 | 125 µg/mL (≈ 213 µM) | 500 µg/mL (≈ 852 µM) | – | – | – | – | – | – | – | – | –
8 | Cn1cc(NC(=O)c2cc(NC(=O)c3cc(NC=O)cn3C)cn2C)cc1C(=O)NCCC(=N)N [STALLIMYCIN] | 2 | 31.2 µg/mL (≈ 64.9 µM) | 62.5 µg/mL (≈ 130 µM) | – | Active | Active | – | – | – | Active | Active | Active
9 | Cc1nc(-c2ccsc2)sc1C(=O)Nc1cc(C(=O)Nc2cc(C(=O)NCCCN(C)C)n(C)c2)n(C)c1 | 0.25 | 250 µg/mL (≈ 451 µM) | 62.5 µg/mL (≈ 113 µM) | – | – | – | – | – | – | – | – | –
